Bioassay records as filed in PubChem.
Rows were chosen to be rich in hits. Some 0.99% of all compounds tested hit in one or more screens of this group.
Rce1 inh: inhibitors of yeast Ras-converting enzyme | AID 2563 | yeast membranes, quenched prenylated peptide cleavage fluorescence | calls only | 290,000 compounds, 0.27% hits;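 active = fall in fluorescence gain of 50% or more versus controls, with final raw signal at or below 3038400; inconclusive = same 50% fall but final raw signal above 3038400; inactive = fall in fluorescence gain under 50%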;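 note: plate controls were neutral control wells for no effect and wells lacking membranes for full effect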
Target sequence (Q03530 whole entry, looked up): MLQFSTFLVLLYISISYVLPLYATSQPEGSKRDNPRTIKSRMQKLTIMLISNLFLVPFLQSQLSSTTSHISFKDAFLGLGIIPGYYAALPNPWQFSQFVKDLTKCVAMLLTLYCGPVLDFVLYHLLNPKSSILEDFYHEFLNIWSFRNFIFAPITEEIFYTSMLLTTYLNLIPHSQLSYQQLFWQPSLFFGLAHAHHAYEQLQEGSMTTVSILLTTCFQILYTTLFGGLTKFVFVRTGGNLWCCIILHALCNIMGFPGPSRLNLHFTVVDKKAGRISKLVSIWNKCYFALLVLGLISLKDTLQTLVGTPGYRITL
AI-2 QS modul: Vibrio harveyi AI-2 quorum sensing modulation | Vibrio harveyi JMH597 AI-2 luminescence/OD600 ratio, 9 h; hits give low values; strain lacks LuxN and CqsS sensors; 0 = neutral-control median | activity change, % at 7.5 µM | 300,000 compounds, 0.4% hits | AID 2094; in the data active = activity change below about -75%, passing the limit was not always enough; inconclusive = no clear call, values can overlap the other calls;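 note: luminescence divided by OD600 gain over 9 h not by final OD600 alone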
STK33 inh: blocks human STK33 kinase activity | 320,000 compounds, 0.073% hits | purified STK33, MBP phosphorylation, ADP-Glo luminescence | Q9BYT3 | inhibition, % at 10 µM;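 active = inhibition at or above 25%, using the most active replicate where run in duplicate; inactive = inhibition below 25%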
GSK3beta inhib: human GSK3beta kinase inhibition; GST-GSK3beta kinase, ADP-Glo luminescence, 60 min; hits give low values; activity score (negative = inhibition), % at 10 µM; 300,000 compounds, 0.038% hits; AID 2097;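 active = more than half of replicate wells score below -50%, meaning over 50% inhibition versus plate controls; inconclusive = some replicates but at most half score below -50%; inactive = no replicate scores below -50%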;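 note: 0% = median DMSO wells and -100% = median GW8510 positive control wells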
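Assay system: GST-tagged human GSK3beta kinase, cell-free; Input: 1.6 ng GSK3beta; Medium: Tris/MgCl2 kinase buffer; Timing: 60 min enzyme reaction, room temperature; Signal: ADP-Glo luminescence quantifying ADP generated by kinase; Evaluation: score relative to plate controls; Benchmarks: DMSO neutral wells and GW8510 at 20 µM as positive.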
GSK3 alpha inh: blocks human GSK-3 alpha kinase; P49840; ADP-Glo luminescence, 60 min; inhibition, % at 10 µM; 320,000 compounds, 0.1% hits; AID 2650;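 active = more than half of replicates show inhibition above 20%; inconclusive = some but at most half of replicates above 20% inhibition; inactive = no replicate shows inhibition above 20%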;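 note: GST-tagged GSK-3 alpha with peptide substrate and 25 µM ATP; 0% = DMSO neutral wells and 100% = GW8510 positive control wells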
DYRK1A inh: inhibitors of rat Dyrk1A kinase; Q63470; ADP-Glo luminescence, NFATc1 peptide; inhibition, % at 12.5 µM; 310,000 compounds, 0.43% hits; AID 504441; in the data active = inhibition above about 50%;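 note: plate controls were vehicle with enzyme for no effect and no enzyme for full effect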
* hit, by the source's call; i = inactive; ? = inconclusive; nt = not tested or not shown; + = active, no number.

SMILES	Rce1 inh	AI-2 QS modul	STK33 inh	GSK3beta inhib	GSK3 alpha inh	DYRK1A inh
O=C(OCC(=O)c1c[nH]c2ccccc12)c1ccc([N+](=O)[O-])s1	i	-98.9*	-0.8	-0.3	1.2	3.2
CCc1cccc2c(C(=O)COC(=O)c3ccc([N+](=O)[O-])s3)c[nH]c12	i	-205.5*	0.5	2.5	-4.1	-46.2
O=C(Cc1ccsc1)NNC(=O)c1ccccc1Cl	i	36.8	-1.6	-0.1	-0.9	19.0
CCOc1ccc(S(=O)(=O)Nc2cc(OC)c(OC)cc2C(=O)O)cc1	+	34.6	0.0	-0.4	-3.9	0.5
O=C(COC(=O)c1ccc(Br)o1)Nc1cccc(S(=O)(=O)N2CCCCC2)c1	nt	nt	-0.2	nt	-1.8	-3.4
CCC(=O)c1cn(/C(=C\C(=O)OC(C)(C)C)CCC(OC)OC)cc1CC	i	-3.0	-1.2	1.3	1.3	1.3
CCN(CC)c1ccc(C2NC(=O)c3ccccc3N2)cc1 (stereo not drawn)	nt	nt	nt	nt	nt	0.0
COC(=O)C1C(O)C(C)C(O)C(C)(O)/C=C\C=C(/C)C(=O)Nc2c(C)c(OC(C)=O)c3c(c2O)C(=O)C(C)=C2OCOC(=C23)/C(C)=C/C(C)(O)C(O)C(C)C1O (stereo not drawn)	i	-159.8*	0.7	0.3	-1.8	-2.5
Cc1cc2cc(C(=O)N3CCc4c([nH]c5ccccc45)C3c3ccccn3)ccc2o1 (stereo not drawn)	+	-2.6	-1.4	2.5	1.1	5.2
CC(C)(NS(=O)(=O)OCC(Cl)(Cl)Cl)c1ccccc1	i	3.7	-1.1	1.3	-1.9	9.4
COc1nc(-c2ccccc2)ccc1-c1noc(-c2ccccc2F)n1	+	28.7	-0.4	0.1	-0.2	7.9
C=C1c2cccc(O)c2C(O)=C2C(=O)[C@]3(O)C(O)=C(C(N)=O)C(=O)[C@@H](N(C)C)[C@@H]3[C@@H](O)[C@H]12	i	-83.3*	2.6	-18.5	1.6	9.8
COc1ccc(/C=N/NC(=O)c2cc3cc(OC)c(OC)cc3[nH]2)cc1	i	32.9	1.7	-1.1	2.9	2.5
O=C(O)c1cc2ccccc2c(N=Nc2cccnc2)c1O	i	11.7	1.0	-5.2	0.3	72.6*
CC(C)C(NC(=O)c1ccco1)C(=O)NCC(c1ccco1)N1CCCCC1 (stereo not drawn)	+	6.3	0.1	1.7	-0.6	3.3
COc1ccc(C(CNC(=O)COc2cc(C)c(Cl)c(C)c2)N2CCCCC2)cc1 (stereo not drawn)	+	8.6	nt	-6.1	nt	9.7
O=C(O)c1ccc(N=NNc2cccc([N+](=O)[O-])c2)cc1	i	20.3	1.3	-1.2	4.8	15.7
N/C(=N\OC(=O)C1CC1)c1ccc([N+](=O)[O-])s1	nt	-87.8*	-0.6	-1.5	-2.2	-3.0
O=C(c1cnc(Cl)c(Cl)c1)N1CCC(Cc2ccccc2)CC1	+	18.7	0.7	0.4	-0.4	0.4
COc1cccc(/C=N/NC(=O)CNC(=O)c2cccs2)c1O	i	24.9	0.3	-3.2	-2.0	-3.0
Cc1oc2c(CN3CCCC3)c(O)ccc2c(=O)c1-c1ccc(Br)cc1	+	13.1	-0.3	1.7	3.2	-6.7
N/C(=N\OC(=O)c1ccc2ccccc2c1)c1ccccc1Cl	i	3.5	0.3	-0.2	2.7	28.1
Cc1nc(-c2ccc(F)cc2)c(CC(=O)N2CCN(S(=O)(=O)c3cccc(F)c3)CC2)s1	i	-3.8	0.5	1.8	-2.1	-4.2
O=C(Nc1cc(S(=O)(=O)N2CCCCC2)ccc1Cl)c1ccccc1NS(=O)(=O)c1ccc(F)cc1	+	20.5	-0.6	1.5	-3.0	-1.8
Cc1ccc(CNC(=O)c2cc(-c3ccccc3)nn2CC2CC(c3cccc([N+](=O)[O-])c3)=NO2)cc1 (stereo not drawn)	+	11.1	-2.4	-1.6	-0.8	4.6
SMILES	Rce1 inh	AI-2 QS modul	STK33 inh	GSK3beta inhib	GSK3 alpha inh	DYRK1A inh
O=c1c2ccccc2[nH]c(=S)n1CCCN1CCC(Cc2ccccc2)CC1	i	23.4	0.8	0.2	-2.3	1.0
CCCCCN(C(=O)CCC(=O)OCc1ccc(C(C)C)cc1)c1c(N)n(CCCC)c(=O)[nH]c1=O	i	6.5	-0.4	-0.2	0.4	1.6
COc1cccc2c1OC1(C)CC2NC(=O)N1c1cccc(C(=O)N2CCN(c3ccccn3)CC2)c1 (stereo not drawn)	i	5.0	0.2	2.8	-0.9	-0.5
Cc1nn2c(-c3ccc(S(=O)(=O)N4CCN(C)CC4)o3)nnc2c2ccccc12	i	32.7	1.2	0.0	1.9	-1.7
CC(C)(C)C(=O)O/N=C(\N)c1ccc([N+](=O)[O-])s1	nt	-84.2*	-1.4	-0.9	0.7	-5.4
CN(C(=O)CN1C(=O)c2ccccc2S1(=O)=O)C1CCCCC1	nt	nt	-1.0	nt	-1.1	nt
Nc1cc(=O)[nH]c(SCC(=O)Nc2cc(S(=O)(=O)N3CCCCC3)ccc2Cl)n1	nt	nt	1.7	nt	-7.5	-3.4
O=C(c1ccco1)N1CCN(c2ncnc3c(-c4ccc(Cl)cc4)nsc23)CC1	i	13.6	-1.2	1.7	-3.5	2.5
CCOC(=O)N1CCN(C(=O)C(=O)c2cn(CC(=O)N3CCCCCC3)c3ccccc23)CC1	i	22.6	0.1	-0.2	-2.8	-4.3
Cc1ccc(CNC(=O)c2cc(-c3ccccc3C)nn2CC2CC(c3cccnc3)=NO2)cc1 (stereo not drawn)	nt	nt	-0.3	nt	-2.3	3.9
COC(=O)NCc1ccc(Cl)c(Cl)c1	i	-8.6	-0.6	0.1	-1.9	-3.1
COc1ccc(OC)c(Nc2nc(NCCCN(C)C)nc(N)c2[N+](=O)[O-])c1	i	2.1	14.0	-65.3*	88.1*	39.2
CC(=O)n1cc(-c2ccncc2)c2ccccc21	i	-3.4	9.7	-13.5	23.5	68.6*
COc1ccc(-c2ccc3oc(-c4ccc(OC)cc4)c(-c4ccc(OC)cc4)c3c2)cc1	+	19.6	-1.2	2.5	-2.9	2.8
Cn1nnnc1Sc1ncnc2scc(-c3cc4ccccc4o3)c12	nt	nt	-0.5	nt	-0.8	18.3
O=C(O)c1ccc(NCc2ccc3c(c2)OCO3)cc1	i	-91.8*	0.6	-15.4	-3.4	-5.0
C[C@@]12CCC=C[C@H]1[C@H](c1ccc(/C=C/c3ccccc3)cc1F)N(Cc1ccccc1)C2=O	+	15.3	2.0	-3.9	0.7	5.9
COc1ccc(-c2nc(-c3ccccn3)ncc2S(C)(=O)=O)cc1	nt	29.2	-2.5	2.0	nt	-2.7
CC(=O)OC[C@]12CC[C@H]3[C@@](C)(CC[C@H]4C(C)(C)CCC[C@]34C)[C@@H]1C[C@H](C1=CC(=O)O[C@@H]1OC(C)=O)O2	nt	nt	1.3	nt	-1.5	nt
